# Results of several laboratories.
# Compare with care: the assays were run in different laboratories.
# Sample: plasma
SMILES,species,route,dose,notes,half-life
COCCOc1cnc2ccn([C@H](C)c3nnc4c(F)cc(-c5cnn(C)c5)cn34)c(=O)c2c1,human,oral,300 mg,"multiple doses, once daily, patients",9.7 h
Cn1cc(-c2ccc(S(=O)(=O)[C@@H]3C[C@@H](C(=O)NC4(C#N)CC4)N(C(=O)C4(C(F)(F)F)CC4)C3)c(C(F)(F)F)c2)cn1,human,oral,100 mg,"single dose, fed, healthy volunteers",8.8 h
COc1ccc(-n2nc(C(N)=O)c3c2C(=O)N(c2ccc(N4CCCCC4=O)cc2)CC3)cc1,human,oral,10 mg,"single dose, healthy volunteers",12.7 h
CO[C@@H]1[C@H](OC(=O)N2CC(CCN3CCOCC3)C2)CC[C@]2(CO2)[C@H]1[C@@]1(C)O[C@@H]1CC=C(C)C,human,subcutaneous,4.8 mg,"single dose, healthy volunteers",0.91 h
C[C@@H](Nc1cc(F)cc(F)c1)c1cc(C(=O)N(C)C)cc2c(=O)cc(N3CCOCC3)oc12,human,oral,30 mg,patients,3.79 h
CCNCCCNC/C=C\CNCCCNCC,human,intravenous,50 mg,"patients, infusion",0.18 h
COc1ccc([C@@H]2CN(C(=O)[C@@H](O)CO)C[C@@]2(C)[C@@H](C)O)cc1OC1CN(c2ccc(C)cn2)C1,human,oral,10 mg,"single dose, healthy volunteers",12.6 h
CCOc1cc([C@@H](CS(C)(=O)=O)N2C(=O)c3cccc(NC(C)=O)c3C2=O)ccc1OC,male human,oral,20 mg,"single dose, healthy volunteers",7.6 h
CC(C)n1cc(C#N)c2cc(-n3cc(C(=O)O)cn3)ccc21,human,oral,50 mg,"single dose, fasted, healthy volunteers",7.1 h
Cc1cc(Nc2ncc(Cl)c(Nc3ccccc3S(=O)(=O)C(C)C)n2)c2c(c1C1CCN(C)CC1)C[C@@H](C)O2,human,oral,160 mg,"single dose, fasted, healthy volunteers",34.6 h
NS(=O)(=O)NCCNc1nonc1C(=NO)Nc1ccc(F)c(Br)c1,human,oral,700 mg,"multiple doses, twice daily, steady state, patients",3 h
C[C@@H](c1ccc2nccn2c1)n1nnc2ncc(-c3cnn(C)c3)nc21,human,oral,600 mg,,7.1 h
COc1cc(C(=O)NC2CCN(C)CC2)c(F)cc1Nc1ncc(C(F)(F)F)c(Oc2cccc3c2C(=O)N(C)C3)n1,human,oral,10 mg,"multiple doses, once daily, patients",25.8 h
OC[C@H]1O[C@@H](c2ccc(Cl)c(Cc3ccc(O[C@H]4CCOC4)cc3)c2)[C@H](O)[C@@H](O)[C@@H]1O,male human,oral,25 mg,"multiple doses, once daily, steady state",8.44 h
CS(=O)(=O)n1cc2c(n1)CN([C@H]1CO[C@H](c3cc(F)ccc3F)[C@@H](N)C1)C2,male human,oral,10 mg,"single dose, fasted",49.9 h
c1cnc2ccc(Nc3nc(NC4CC4)c4nc[nH]c4n3)cc2c1,human,oral,400 mg/m²,patients,3.6 h
CC(C)(C)N/[N+]([O-])=N/OC1CCN(c2ccc(C#N)cn2)CC1,male human,oral,,"single dose, healthy volunteers",46 to 78 h
CS(=O)(=O)CCC#N,human,oral,100 mg,"multiple doses, once daily",16 h
CC(C)(Sc1ccncc1-c1ccc(C#N)c2ccccc12)C(=O)O,male human,oral,5 mg,"single dose, fasted, healthy volunteers",14.2 h
CO[C@H]1CC[C@H](N2C(=O)CNc3ncc(-c4ccc(C(C)(C)O)nc4)nc32)CC1,human,oral,15 mg,patients,3.35 h
CC(C)[C@](O)(c1ccc2cc(OC(F)F)c(OC(F)F)cc2c1)c1c[nH]nn1,female human,oral,600 mg,single dose,8.4 h
COc1ccc(-n2nc(C(N)=O)c3c2C(=O)N(c2ccc(N4CCCCC4=O)cc2)CC3)cc1,human,oral,20 mg,"single dose, healthy volunteers",~13 h
CO[C@H]1/C=C\C=C(/C)C(=O)NC2=CC(=O)C(NCCN(C)C)=C(C[C@@H](C)C[C@H](OC)[C@H](O)[C@@H](C)/C=C(\C)[C@@H]1OC(N)=O)C2=O,human,intravenous,27 mg/m²,"patients, infusion",22.5 h
C#C[C@]1(COP(=O)(O)OP(=O)(O)OP(=O)(O)O)O[C@@H](n2cnc3c(N)nc(F)nc32)C[C@@H]1O,human,oral,200 mg,single dose,116 h
O=C(Nc1c(Cl)cncc1Cl)c1ccc(OC(F)F)c(OCC2CC2)c1,human,oral,0.375 mg,single dose,19.7 h
O=C(/C=C/c1cccc(S(=O)(=O)Nc2ccccc2)c1)NO,human,intravenous,1900 mg/m²,patients,1.43 h
CC(C)(O)c1ccccc1-c1ccc2[nH]c(/C=C/c3ccc(C(F)(F)F)cc3)nc2c1,male human,oral,50 mg,"single dose, fasted, healthy volunteers",68.6 h
Nc1cc(C(F)(F)F)c(-c2cc(N3CCOCC3)nc(N3CCOCC3)n2)cn1,human,oral,100 mg/day,patients,30.6 h
Cc1nc(-c2cn3c(n2)-c2ccc(-c4cnn(C(C)(C)C(N)=O)c4)cc2OCC3)n(C(C)C)n1,human,oral,6 mg,patients,22.4 h
CCOc1ccc(Cc2cc([C@@H]3O[C@H](CO)[C@@H](O)[C@H](O)[C@H]3O)ccc2Cl)cc1,human,oral,10 mg,"multiple doses, steady state, healthy volunteers",10.4 h
Cc1nc(C(=O)NCC(=O)O)c(O)c2ccc(Oc3ccccc3)cc12,human,oral,100 mg,"single dose, healthy volunteers",11.7 h
